Active and inactive are the calls of the source.
Experiments:
Rattus norvegicus [1] = experiment: Toxicity in Sprague-Dawley rat assessed as suppression of intracranial self-stimulation reward function at 0.25 to 2 mg/kg, ip measured for 1 hr; type: organism-based; parameters: dose 0.25-2 mg/kg, route intraperitoneal; settings: in vivo
Outline: (§1)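 Male Sprague-Dawley rats with lateral hypothalamic medial forebrain bundle electrodes were given test drug i.p. in increasing doses (n=6/cohort). One series was 0–4.0 mg/kg in 20% DMSO/water; the other was 1.0–30.0 mg/kg in 0.9% saline. ICSS thresholds and maximum response rates were measured over four 15-min rate-frequency trials after baseline. Results were expressed as 100 × post/pre-treatment.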

Rattus norvegicus [2] = experiment: Toxicity in Sprague-Dawley rat assessed as suppression of intracranial self-stimulation reward function at 4 mg/kg, ip measured over 15 to 60 mins; type: organism-based; parameters: dose 4 mg/kg, route intraperitoneal; settings: in vivo; outline: as §1
Rattus norvegicus [3] = experiment: (§2) Reduction of reward potentiation effect of cocaine in ip dosed Sprague-Dawley rat assessed as blockade of cocaine-madiated reduction of intracranial self-stimulation threshold administered for 15 mins prior to cocaine challenge measured 15 mins post dose and 1 hr post cocaine challenge; type: functional, organism-based
Outline: (§3)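 Male Sprague-Dawley rats carried medial forebrain bundle electrodes and were trained by the rate-frequency method to stable thresholds (n=6/cohort). Baseline came from three 15-min functions. Test drug was given i.p. in increasing doses: 0, 0.5, 1.0, 2.0 mg/kg, or 0, 3.0, 10.0, 30.0 mg/kg. […] Data were expressed as 100 × post/pre.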

Mu-type opioid receptor [4] = molecular target: T1, Mu-type opioid receptor (Homo sapiens, UniProt P35372); experiment: Displacement of [3H]-DAMGO from human mu opioid receptor transfected in CHO cells after 60 mins; type: cell-based
T1 sequence (P35372 whole entry): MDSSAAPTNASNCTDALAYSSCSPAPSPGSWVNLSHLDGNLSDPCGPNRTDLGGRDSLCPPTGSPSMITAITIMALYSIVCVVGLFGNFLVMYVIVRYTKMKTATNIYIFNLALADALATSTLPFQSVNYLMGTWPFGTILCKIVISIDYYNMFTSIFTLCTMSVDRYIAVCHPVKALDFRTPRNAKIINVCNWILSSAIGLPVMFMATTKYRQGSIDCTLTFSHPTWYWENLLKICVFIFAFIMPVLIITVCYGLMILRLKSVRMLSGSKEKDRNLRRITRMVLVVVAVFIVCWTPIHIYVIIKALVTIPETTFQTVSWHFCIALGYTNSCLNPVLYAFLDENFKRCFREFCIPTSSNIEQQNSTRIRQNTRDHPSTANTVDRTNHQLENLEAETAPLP

[5] = molecular target: T2, Kappa-type opioid receptor (Homo sapiens, UniProt P41145); experiment: Agonist activity at human kappa opioid receptor transfected in CHO cells assessed as stimulation of [35S]GTPgammaS binding after 60 mins by scintillation counting analysis; type: functional, cell-based
T2 sequence (P41145 whole entry): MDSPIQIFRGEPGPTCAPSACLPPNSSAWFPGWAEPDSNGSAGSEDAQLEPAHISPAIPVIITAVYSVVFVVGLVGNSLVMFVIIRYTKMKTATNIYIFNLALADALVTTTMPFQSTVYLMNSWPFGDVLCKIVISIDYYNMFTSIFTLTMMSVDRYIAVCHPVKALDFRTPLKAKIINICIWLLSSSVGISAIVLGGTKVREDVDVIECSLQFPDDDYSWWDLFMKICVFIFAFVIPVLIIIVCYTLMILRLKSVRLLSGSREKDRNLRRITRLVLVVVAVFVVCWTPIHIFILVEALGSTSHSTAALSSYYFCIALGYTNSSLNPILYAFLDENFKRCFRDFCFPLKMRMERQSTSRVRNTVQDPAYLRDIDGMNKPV
Outline: (§4)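 Membranes from CHO cells stably expressing human KOR (15 μg protein/tube) or MOR (7.5 μg protein/tube) were incubated for 60 min at 30 °C with 12 compound concentrations, 3 μM GDP and […] [35S]GTPγS. Nonspecific binding used 10 μM GTPγS. Filtration, scintillation counting; % stimulation over basal. ≥3 experiments, triplicate.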

[6] = molecular target: T2, Kappa-type opioid receptor; experiment: Agonist activity at human kappa opioid receptor transfected in CHO cells assessed as stimulation of [35S]GTPgammaS binding after 60 mins by scintillation counting analysis relative to control; type: functional, cell-based; outline: as §4
Mu-type opioid receptor [7] = molecular target: T1, Mu-type opioid receptor; experiment: Antagonist activity at human mu opioid receptor transfected in CHO cells assessed as inhibition of DAMGO-induced [35S]GTPgammaS binding after 60 mins by scintillation counting analysis; type: functional, cell-based
Outline: (§5)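 Membranes from CHO cells expressing human MOR (7.5 μg protein/tube) were incubated with test compound plus 200 nM DAMGO, 3 μM GDP and […] [35S]GTPγS. Incubation was 60 min at 30 °C in Tris/MgCl2/NaCl/EGTA buffer, pH 7.4. Bound label was measured by filtration and scintillation counting. At least 3 experiments, each in triplicate.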

Mu-type opioid receptor [8] = molecular target: T1, Mu-type opioid receptor; experiment: Antagonist activity at human mu opioid receptor transfected in CHO cells assessed as inhibition of DAMGO-induced [35S]GTPgammaS binding after 60 mins by scintillation counting analysis relative to control; type: functional, cell-based; outline: as §5
Mu-type opioid receptor [9] = molecular target: T1, Mu-type opioid receptor; experiment: Agonist activity at human mu opioid receptor transfected in CHO cells assessed as stimulation of [35S]GTPgammaS binding after 60 mins by scintillation counting analysis relative to control; type: functional, cell-based; outline: as §4
Homo sapiens [10] = species on record: Homo sapiens; experiment: Selectivity ratio of Ki for human delta opioid receptor to Ki for human kappa opioid receptor
Homo sapiens [11] = species on record: Homo sapiens; experiment: Selectivity ratio of Ki for human mu opioid receptor to Ki for human kappa opioid receptor
[12] = molecular target: Delta-type opioid receptor (Homo sapiens, UniProt P41143); experiment: Displacement of [3H]-naltrindole from human delta opioid receptor transfected in CHO cells after 3 hrs; type: cell-based
Delta-type opioid receptor, sequence (P41143 whole entry): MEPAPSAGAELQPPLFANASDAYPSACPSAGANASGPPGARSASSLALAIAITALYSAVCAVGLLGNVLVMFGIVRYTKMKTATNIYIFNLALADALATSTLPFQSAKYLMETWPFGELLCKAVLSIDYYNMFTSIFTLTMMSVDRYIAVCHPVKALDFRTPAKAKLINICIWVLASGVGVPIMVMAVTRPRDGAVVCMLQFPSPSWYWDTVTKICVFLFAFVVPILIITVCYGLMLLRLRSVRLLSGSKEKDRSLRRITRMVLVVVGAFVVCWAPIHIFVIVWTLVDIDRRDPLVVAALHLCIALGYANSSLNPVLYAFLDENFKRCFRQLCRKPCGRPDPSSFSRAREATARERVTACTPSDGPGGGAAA

Mu-type opioid receptor [13] = molecular target: T1, Mu-type opioid receptor; experiment: Agonist activity at human mu opioid receptor transfected in CHO cells assessed as stimulation of [35S]GTPgammaS binding after 60 mins by scintillation counting analysis; type: functional, cell-based; outline: as §4
Mu-type opioid receptor [14] = molecular target: T1, Mu-type opioid receptor; experiment: Antagonist activity at human mu opioid receptor transfected in CHO cells assessed as inhibition of […] [35S]GTPgammaS binding after 60 mins by scintillation counting analysis relative to control; type: functional, cell-based
[15] = molecular target: T2, Kappa-type opioid receptor; experiment: Displacement of [3H]-U69593 from human kappa opioid receptor transfected in CHO cells after 60 mins; type: cell-based
Rattus norvegicus [16] = experiment: Toxicity in Sprague-Dawley rat assessed as suppression of intracranial self-stimulation reward function at 1 to 30 mg/kg, ip measured for 1 hr; type: organism-based; parameters: dose 1-30 mg/kg, route intraperitoneal; settings: in vivo; outline: as §1
Rattus norvegicus [17] = experiment: as §2, with “threshold at 3 to 30 mg/kg” for “threshold”; type: functional, organism-based; outline: as §3

For `Oc1ccc2c(c1)[C@@]13CCCC[C@H]1[C@@H](C2)N(CC1CCC1)CC3` [BUTORPHAN], the Activity (Rattus norvegicus [1]) was “Non-toxic”, the Activity (Rattus norvegicus [2]) was “Toxic” and the Activity (Rattus norvegicus [3]) was “Dose-dependent effect”.

Compound `COc1ccc2c(c1)[C@]13CCN(CC4CC4)[C@H](C2)[C@@H]1Cc1sc(N)nc1C3` has a Ki (Mu-type opioid receptor [4]) of 6.7 nM, an EC50 [5] of 49 nM and an Emax [6] of 140%. The IC50 (Mu-type opioid receptor [7]) was 640 nM, the Imax (Mu-type opioid receptor [8]) was 69% and the Emax (Mu-type opioid receptor [9]) was 24%. For the same compound, the Ratio Ki (Homo sapiens [10]) was 6.8, the Ratio Ki (Homo sapiens [11]) was 3.5 and the Ki [12] was 13 nM. For the same compound, the EC50 (Mu-type opioid receptor [13]) was 39 nM, the Imax (Mu-type opioid receptor [14]) was “inactive” and the Ki [15] was 1.9 nM.

Compound `CNc1nc2c(s1)C[C@H]1[C@H]3Cc4ccc(O)cc4[C@@]1(CCN3CC1CC1)C2` has a Ki (Mu-type opioid receptor [4]) of 0.14 nM, an EC50 [5] of 1.3 nM and an Emax [6] of 85%. For the same compound, the IC50 (Mu-type opioid receptor [7]) was 2.5 nM, the Imax (Mu-type opioid receptor [8]) was 76% and the Emax (Mu-type opioid receptor [9]) was 25%. For the same compound, the Ratio Ki (Homo sapiens [10]) was 5.1, the Ratio Ki (Homo sapiens [11]) was 1.7 and the Ki [12] was 0.43 nM. The EC50 (Mu-type opioid receptor [13]) was 0.52 nM, the Imax (Mu-type opioid receptor [14]) was 27% and the Ki [15] was 0.084 nM.

`CNc1nc2c(s1)C[C@H]1[C@H]3Cc4ccc(OC)cc4[C@@]1(CCN3CC1CC1)C2` was tested, and the Ki (Mu-type opioid receptor [4]) was 9.6 nM, the EC50 [5] was 97 nM and the Emax [6] was 140%. The IC50 (Mu-type opioid receptor [7]) was 650 nM, the Imax (Mu-type opioid receptor [8]) was 76% and the Emax (Mu-type opioid receptor [9]) was 28%. The Ratio Ki (Homo sapiens [10]) was 0.44, the Ratio Ki (Homo sapiens [11]) was 2.7 and the Ki [12] was 1.6 nM. For the same compound, the EC50 (Mu-type opioid receptor [13]) was 51 nM, the Imax (Mu-type opioid receptor [14]) was “inactive” and the Ki [15] was 3.6 nM.

For `Nc1nc2c(s1)C[C@H]1[C@H]3Cc4ccc(O)cc4[C@@]1(CCN3CC1CC1)C2`, the EC50 [5] was 0.61 nM, the Emax [6] was 59% and the Activity (Rattus norvegicus [16]) was “Non-toxic”. For the same compound, the Imax (Mu-type opioid receptor [14]) was 49% and the Activity (Rattus norvegicus [17]) was “inactive”.

For `COc1ccc2c(c1)[C@]13CCN(CC4CC4)[C@H](C2)[C@@H]1Cc1sc(NC(C)=O)nc1C3`, the Ki (Mu-type opioid receptor [4]) was 6.6 nM, the EC50 [5] was 140 nM and the Emax [6] was 120%. The IC50 (Mu-type opioid receptor [7]) was 500 nM, the Imax (Mu-type opioid receptor [8]) was 60% and the Emax (Mu-type opioid receptor [9]) was 47%. For the same compound, the Ratio Ki (Homo sapiens [10]) was 0.51, the Ratio Ki (Homo sapiens [11]) was 0.73 and the Ki [12] was 4.6 nM. The EC50 (Mu-type opioid receptor [13]) was 80 nM, the Imax (Mu-type opioid receptor [14]) was “inactive” and the Ki [15] was 9 nM.

In the case of `Nc1nc2cc3c(cc2s1)C[C@@H]1[C@@H]2CCCC[C@]32CCN1CC1CC1`, the Imax (Mu-type opioid receptor [14]) is reported as “inactive”.

— ChEMBL document CHEMBL3085732, “Synthesis and pharmacological evaluation of aminothiazolomorphinans at the mu and kappa opioid receptors” (J Med Chem, 2013)
